# Compounds with a hit are over-represented: about 3% of the library has one in this group of screens.
# MPTP inh: permeability transition pore inhibition | isolated mouse mitochondria, Ca2+ swelling absorbance, 30 min | AID 602449 | inhibition, % at 10 µM | 360,000 tested, 1.4% active;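 active = inhibition of 50% or more, scaled per plate between neutral and stimulator controls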
# UBC13 polyUb: human UBC13 polyubiquitination inhibition; inhibition, % at 20 µM; UBC13 polyubiquitin chain formation, TR-FRET; AID 485273; 330,000 tested, 0.47% active; P61088; in the data active = inhibition above about 45%, passing the limit was not always enough
# beta cell repl: inducers of beta-cell replication in MIN6 cells. MIN6 cells proliferation, ATPlite luminescence, 48 h; cells starved in 0.2% serum; 100% = growth in 10% serum. proliferation, % at 10 µM. 330,000 tested, 0.29% active;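 active = compounds whose signal lies at least 3.5 SD above the mean of all wells on their plate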
# Exocytosis inh: lytic granule exocytosis inhibition. 360,000 tested, 0.66% active. inhibition, % at 10 µM. TALL-104 LAMP-1 surface exposure, flow cytometry; cells stimulated with thapsigargin and PMA;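 active = inhibition above about 55%, limit read from the data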
# Apaf1 inhib: inhibitors of human Apaf-1 apoptosome | O14727 | reconstituted apoptosome caspase-3 activity, DEVD-Rh110 fluorescence | inhibition, % at 20 µM | 330,000 tested, 0.71% active; active = inhibition of at least 40% at 20 µM
# Target sequence (O14727 whole entry, looked up): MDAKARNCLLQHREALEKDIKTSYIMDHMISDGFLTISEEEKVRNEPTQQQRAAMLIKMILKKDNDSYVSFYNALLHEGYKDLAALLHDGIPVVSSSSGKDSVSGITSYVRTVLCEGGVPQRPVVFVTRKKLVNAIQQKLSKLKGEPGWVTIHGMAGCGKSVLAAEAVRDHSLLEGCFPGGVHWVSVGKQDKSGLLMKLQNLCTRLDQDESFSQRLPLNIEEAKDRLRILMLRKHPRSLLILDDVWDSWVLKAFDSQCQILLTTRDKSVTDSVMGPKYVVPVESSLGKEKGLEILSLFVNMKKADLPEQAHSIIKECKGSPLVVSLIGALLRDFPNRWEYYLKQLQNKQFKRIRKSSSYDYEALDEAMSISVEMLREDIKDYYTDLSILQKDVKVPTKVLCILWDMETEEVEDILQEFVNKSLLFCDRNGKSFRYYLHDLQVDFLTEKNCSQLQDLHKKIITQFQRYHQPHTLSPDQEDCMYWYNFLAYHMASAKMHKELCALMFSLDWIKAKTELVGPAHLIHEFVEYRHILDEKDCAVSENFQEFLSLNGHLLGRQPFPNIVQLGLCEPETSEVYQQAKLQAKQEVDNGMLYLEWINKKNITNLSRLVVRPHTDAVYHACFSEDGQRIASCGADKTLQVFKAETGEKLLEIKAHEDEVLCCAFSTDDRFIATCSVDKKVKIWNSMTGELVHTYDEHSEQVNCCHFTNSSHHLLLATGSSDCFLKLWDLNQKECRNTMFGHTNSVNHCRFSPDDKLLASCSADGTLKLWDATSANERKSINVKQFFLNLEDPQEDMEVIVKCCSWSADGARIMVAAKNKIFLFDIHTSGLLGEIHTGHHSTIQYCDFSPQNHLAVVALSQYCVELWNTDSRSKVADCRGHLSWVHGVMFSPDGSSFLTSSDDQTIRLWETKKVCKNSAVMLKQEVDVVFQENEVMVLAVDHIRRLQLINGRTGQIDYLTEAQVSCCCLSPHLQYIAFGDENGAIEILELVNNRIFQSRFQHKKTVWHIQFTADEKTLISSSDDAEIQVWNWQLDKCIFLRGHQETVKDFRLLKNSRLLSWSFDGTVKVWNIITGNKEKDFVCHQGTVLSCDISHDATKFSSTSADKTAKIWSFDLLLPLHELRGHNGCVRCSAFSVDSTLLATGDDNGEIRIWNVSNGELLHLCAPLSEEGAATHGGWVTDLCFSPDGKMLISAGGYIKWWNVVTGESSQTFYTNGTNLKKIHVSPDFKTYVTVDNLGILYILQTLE
#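 Material: cell-free apoptosome with Apaf-1, procaspase-3 and caspase-9; Buffer or medium: Hepes pH 7.5 with detergent and BSA; Reagent: cytochrome c trigger plus (Z-DEVD)2-Rh110 caspase-3 substrate; Times: compound with Apaf-1, dATP, procaspase-3 30 min, then 50 min reaction, room temperature; Technique: Rh110 fluorescence intensity.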
# iPSC survival up: increases survival of single human iPS cells; hiPSC single-cell survival, ATPlite luminescence; 100% = ROCK inhibitor wells, 0% = DMSO; survival enhancement, % at 20 µM; 360,000 tested, 0.044% active; AID 602274; in the data active = survival enhancement above about 18%;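 note: cells exposed to compounds for 16 hours before the ATP read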
# Apaf-1 inh conf: confirmation of Apaf-1 inhibitors; shares compounds with Apaf1 inhib; reconstituted apoptosome, caspase-3 DEVD-Rh110 fluorescence; inhibition, % at 20 µM; 1,800 tested, 25% active; AID 504614;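 active = mean inhibition of at least 40% at 20 µM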
# Rh110 interf inh: Rh110 signal interference in Apaf-1 inhibitor counter-screen | 1,800 tested, under 10 active | activation (fluorescence interference), % at 20 µM | AID 504615 | shares compounds with Apaf1 inhib | Rh110 fluorescence interference, quenched caspase reaction;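 active = signal rise of 40% or more at 20 µM, treated as a fluorescence artifact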
# Fluor interf inh: shows fluorescence interference in the Apaf-1 inhibitor assay format | shares compounds with Apaf1 inhib | fluorescence interference counterscreen, Apaf-1 assay format | IC50, µM | 460 tested, under 10 active | AID 588538; call rule not given here
# A number is an active result; . = inactive; / = not tested or not shown.
SMILES,MPTP inh,UBC13 polyUb,beta cell repl,Exocytosis inh,Apaf1 inhib,iPSC survival up,Apaf-1 inh conf,Rh110 interf inh,others
C#CCOCCOCCOCCNc1nc(N2CCN(C(=O)[C@H]([C@@H](C)CC)n3cc([C@@H](N)CO)nn3)CC2)nc(N2CCN(C(=O)[C@H](CCCCN)n3cc([C@@H](N)CO)nn3)CC2)n1,.,.,.,.,.,.,/,/,
O=C(COC(=O)CCC(=O)c1cccs1)Nc1ccccc1C(F)(F)F,.,.,.,.,.,.,/,/,
CCc1ccc(S(=O)(=O)/N=C2\C=C(Nc3ccc(O)cc3)C(=O)c3ccccc32)cc1,.,.,.,86.4,95.1,.,95.9,.,Fluor interf inh=.
Cc1cc([N+](=O)[O-])c(C)cc1-c1ccc(/C=N/NC(=O)c2cccnc2)o1,.,.,.,.,55.3,.,.,.,
CC1(C(=O)NS(=O)(=O)c2ccccc2)CCN1C(=O)COc1ccc(Cl)cc1 (configuration not stated),.,/,/,.,/,.,/,/,
O=C(CSc1ccc(-c2ccc(-n3cccn3)cc2)nn1)Nc1ccccc1F,.,.,.,.,.,.,/,/,
COc1ccc(C(C(=O)NCc2ccccc2)n2c(-c3ccccn3)nc3ccccc32)cc1 (configuration not stated),.,/,/,.,/,/,/,/,
Cc1ccc(CCN2CCN=C2Nc2ccccc2)cc1,.,.,.,.,.,.,/,/,
Cc1ccc(NC2=C(N3CCOCC3)C(=O)c3ccccc3C2=O)cc1,.,.,.,.,59,.,81,.,Fluor interf inh=.
O=C1c2ccccc2-c2onc3c(N4CCN(CCO)CC4)cc(N4CCN(C(=O)c5ccco5)CC4)c1c23,.,.,.,.,52.4,.,.,.,
O=C(N/N=C\c1ccc([N+](=O)[O-])o1)c1cncc(Br)c1,.,.,.,.,.,.,/,/,
CCOC(=O)N1CCN(c2cc(NCCC(=O)O)c3c4c(onc24)-c2ccccc2C3=O)CC1,.,.,.,.,75.2,.,53.6,.,Fluor interf inh=6.25
COc1ccccc1NC(=O)COC(=O)c1ccc(N2CCCC2=O)cc1,.,.,.,.,.,.,/,/,
C=CCn1c(SCC(=O)Nc2sccc2C(N)=O)nc2ccc(Cl)cc2c1=O,.,.,.,.,.,.,/,/,
COc1ccc(N)c2c1OCCC2=O,.,.,.,.,87.4,.,.,.,
CN(C)c1cc(N/N=C/c2ccccc2C(F)(F)F)nc(N(C)C)n1,.,.,.,.,56,.,51,.,Fluor interf inh=.
CC(=O)N(C1=C(N2CCOCC2)C(=O)c2ccccc2C1=O)c1ccc(C(=O)O)cc1,.,.,.,.,59,.,55,.,Fluor interf inh=.
Oc1ccc(C=Nc2cccc3ncccc23)c(O)c1,.,.,.,.,86.7,.,.,.,
O=C(O)CCCNc1cc(N2CCN(C(=O)c3ccco3)CC2)c2noc3c2c1C(=O)c1ccccc1-3,.,.,.,.,59.9,.,.,.,
COc1ccc(S[C@@H](CCN2CC[C@H](NC(=O)OCc3ccccc3)CCC2=O)c2ccccc2)cc1,.,.,.,.,.,.,/,/,
O=C(Nc1ccc(N2CCOCC2)cc1N1CCOCC1)c1ccc([N+](=O)[O-])cc1,.,.,.,.,.,.,/,/,
CCn1cc(CNC(=O)c2cccc([N+](=O)[O-])c2)cn1,.,.,.,.,.,.,/,/,
CC1CCC(NC(=O)c2ccc(COc3ccccc3)o2)CC1 (configuration not stated),.,.,.,.,.,.,/,/,
Cc1nonc1CC(=O)NC1CCCc2c1cnn2-c1ccc(F)cc1F (configuration not stated),.,.,.,.,.,.,/,/,
CN(Cc1ccccc1)C(=O)c1ccc(S(=O)(=O)N(C)c2ccccc2)cc1,.,.,.,.,.,.,/,/,
Cc1ccc(Cl)cc1NC1=C/C(=N\S(=O)(=O)c2cccs2)c2ccccc2C1=O,.,.,.,.,95.0,.,96.8,.,Fluor interf inh=.
COc1ccccc1-c1c(C#N)c(N)nc2c1CCc1ccccc1-2,.,.,.,.,96.3,.,.,.,
COc1ccc(-c2ncncc2-c2csc(C)n2)c(O)c1OC,.,.,.,.,.,.,/,/,
Cc1ccc(-c2noc(CCC(=O)NCCN3CCN(Cc4ccccc4)CC3)n2)cc1,.,.,.,.,.,.,/,/,
CC(=O)Nc1cccc(C(=O)OCC(=O)N2CCN(C(=O)COC(=O)c3cccc(NC(C)=O)c3)CC2)c1,.,/,/,.,/,.,/,/,
